Compound activity from PubChem.
Only some compounds are listed: those with a hit (about 12% of all), similar ones and a draw of the others.
b-catenin transl – modulators of beta-catenin nuclear translocation, primary screen, imaging, HeLa cells, immunofluorescence, high-content; nuclear translocation activity, % at 5 µM; hit rate 0.3% among 190,000;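 active means nuclear translocation activity above 50% at 5 µM, with a well cell count of 50 or more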;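 further: per-cell ratio of nuclear to cytoplasmic median beta-catenin stain intensity; plate controls were DMSO negative control for no effect and GSK-3 inhibitor IX positive control for full effect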
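Test system: human HeLa cells, native beta-catenin. Compound dosing: 5 µM primary single dose, 0.1% DMSO, 0.02–20 µM confirmation series. Incubation: compound exposure 24 h at 37°C. Detection: beta-catenin immunostaining with DAPI counterstain, 20x imaging, 6 fields/well. Read-out basis: Nuclear/cytoplasmic beta-catenin signal ratio, % activation.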
Dynein cargo inh – inhibitors of GR-EGFP nuclear translocation, primary screen, dynein cargo transport inhibitor project, imaging, high-content, 3617.4 mouse cells. z-score, hits read low. hit rate 0.47% among 220,000. AID 1381, 2008. test concentration mostly 20 µM; stimulated with dexamethasone, 1 µM; active compounds read low;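 active means plate z-score of nuclear minus cytoplasmic receptor signal below a set negative limit, without overly bright fluorescence or cell loss, cut at about -3.5 in these data, passing the limit was not always enough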;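 further: z-score of nuclear minus cytoplasmic ring GR-EGFP intensity difference per well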
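Buffer or medium: tet-free, stripped-serum medium; Also added: dexamethasone, 1.0 µM final; Technique: high-content fluorescence imaging after fixation; Times: 48 h induction, 1 h compound, 30 min dex at 37 °C; Read-out: per-cell GR-EGFP intensity, nucleus versus surrounding cytoplasmic ring, well-averaged.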
Autophagy HCS – autophagy modulators in MEF cells, primary screen, imaging, high-content, MEF GFP-LC3; calls only at 10 µM (by protocol); MEF GFP-LC3 puncta imaging; test concentration mostly 10 µM; hit rate 0.98% among 190,000;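 active means percentage of spot-positive cells more than 3 SD above its plate mean, without a fluorescence outlier flag or 80% toxicity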;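 further: spot-positive cell cutoff set from DMSO-treated cells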
MT stabilizer – microtubule stabilizers in HeLa cells, primary screen, imaging, high-content imaging | hit rate 0.83% among 200,000 | % tubulin-high responders, % at 10 µM | HeLa tubulin immunostaining HCS, 24 h; share of cells brighter than vehicle mean+2SD;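 active means plate Z-score above 3 for both tubulin-high and condensed-nucleus cell shares, with cell loss under 80%, at 10 µM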;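 further: anti alpha tubulin signal scored within the nucleus-defined area of each cell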
CHOP inh – inhibitors of CHOP promoter induction, primary screen, cell-based, unfolded protein response, luciferase reporter | CHO-K1 CHOP-promoter luciferase, tunicamycin-induced, 15-18 h | inhibition, % at 10 µM | hit rate 3.8% among 220,000;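 active means compounds that reduced the stress-induced luciferase reporter signal by more than about 70% of percent inhibition, limit read from the data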;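 further: 0% = tunicamycin plus vehicle and 100% = wells without tunicamycin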
L major viab – Leishmania major promastigote growth inhibition, primary screen | Leishmania major promastigotes, resazurin fluorescence viability | inhibition, % at 10 µM | hit rate 9% among 200,000 | AID 1063, 2008; in the data active means inhibition above about 50%;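 further: promastigotes grown with compound for 44 hours at 28 °C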
* hit, by the source's call; i = inactive; . = no result given; + = active, no number.

SMILES | b-catenin transl | Dynein cargo inh | Autophagy HCS | MT stabilizer | CHOP inh | L major viab
CCN1/C(=C/c2cc[n+](C)cc2)C=Cc2cc(C)ccc21 | 1 | 0.02 | i | 7 | 62 | 100*
COc1ccc(Oc2c(C)oc3c(CN4CCOCC4)c(O)ccc3c2=O)cc1 | 0 | 3 | i | 1 | 1 | 6
CC1CN(C2CCN(C(=O)COc3ccc(Cl)cc3)CC2)CC(C)O1 (stereo unspecified) | . | -0.7 | i | 2 | -8 | 92*
COc1ccc2c(c1OC)C(=O)OC2Nc1nc(-c2cc3cc(Br)ccc3oc2=O)cs1 (stereo unspecified) | 1 | 0.29 | . | . | 71* | .
COC(=O)CSc1nn(-c2ccc(F)cc2)c(=S)s1 | 6 | -0.32 | i | 3 | -37 | -6
O=C(NCC1CCCN(Cc2cccc(OCCO)c2)C1)c1ccc(F)cc1 (stereo unspecified) | 4 | 0.51 | i | 4 | 21 | -1
O=C(Cn1cc(F)c(=O)[nH]c1=O)NCCO | -1 | -0.13 | i | 5 | 22 | -2
Cc1c(CCOC(=O)C23CC4CC(CC(C)(C4)C2)C3)sc[n+]1CC(=O)c1ccccc1 | -1 | 3.3 | i | 2 | 10 | 3
O=C(c1ccc(Cl)c(Cl)c1)N1CCC(O)(CN2CCOCC2)CC1 | -1 | -0.92 | i | 4 | 16 | 79*
Clc1ccc(OCCSc2ncccn2)c2ccccc12 | 2 | 0.098 | i | 3 | 65 | -1
Cc1cc(C)nc(NN2C(=O)/C(=C/c3ccc(O)cc3)SC2=S)n1 | 0 | -0.05 | i | 2 | 12 | 5
CCCCCC(=O)N/N=C(\C)c1ccccn1 | 2 | -0.34 | i | 2 | 29 | 93*
CCN(CC)C(=O)c1ccc(/C=C/c2c[nH]c3ccccc23)[n+](C)c1 | . | 0.38 | i | 3 | -31 | 3
COc1ccc(CC(=O)NC(=S)Nc2ccc(S(N)(=O)=O)cc2)cc1 | 2 | -0.62 | i | 4 | 11 | -7
Clc1ccc(-n2ncc3c(NCCCn4ccnc4)ncnc32)cc1 | -3 | 0.14 | i | 1 | -23 | 100*
CCOc1ccc2nc(NS(=O)(=O)Cc3ccccc3)sc2c1 | . | 1.9 | i | 16 | -11 | -2
CCOc1ccc(NC(=O)Nc2ccc3nsnc3c2)cc1 | 0 | -0.62 | i | 4 | 7 | 5
CCc1nnc(N/N=C/c2cccs2)n1N | . | -0.15 | i | 5 | -5 | -3
COc1ccc(Cl)cc1N(CC(=O)Nc1cccc(SC)c1)S(C)(=O)=O | -6 | 0.13 | i | 2 | 17 | 61*
CCOc1ccccc1N1CC(C(=O)Nc2cccc(S(=O)(=O)N3CCCCC3)c2)CC1=O (stereo unspecified) | -3 | -0.029 | i | 6 | 11 | -2
CCN(Cc1ccccc1)C(=O)C1CCN(CC2CC=CCC2)CC1 (stereo unspecified) | -2 | 0.64 | i | 4 | 11 | 98*
CCc1nnc(NS(=O)(=O)c2ccc(NC(=S)NC(=O)c3ccc(OC)c(OC)c3)cc2)s1 | -2 | 0.23 | i | 1 | 37 | -9
COc1cc(CNC2CCCC2)cc(OC)c1OC | -5 | 0.5 | i | 4 | 15 | 3
Cc1ccc(C2=NN3C(C(=O)c4ccccc4)Oc4ccccc4C3C2)cc1 (stereo unspecified) | 3 | -0.02 | i | 3 | -15 | 35
Cc1ccc(-n2nc3c(c2NC(=O)C(C)(C)C)CSC3)c(C)c1 | -3 | -0.052 | i | 4 | -13 | 0
SMILES | b-catenin transl | Dynein cargo inh | Autophagy HCS | MT stabilizer | CHOP inh | L major viab
CCN(CC)S(=O)(=O)c1ccc(/C=C/C(=O)Nc2ccc(Br)cc2F)cc1 | 4 | 0.91 | i | 5 | 48 | 99*
Cn1c(-c2ccc3c(c2)OCO3)cnc1NCc1ccc(Cl)cc1 | 2 | -0.28 | i | 3 | 2 | 92*
CC(=O)c1cccc(CN2CCCC(CCC(=O)NCc3ccc(F)c(F)c3)C2)c1 (stereo unspecified) | -1 | -0.56 | i | 1 | 4 | 98*
Fc1cccc(NC(=S)NCCN2CCOCC2)c1 | 1 | 1.3 | i | 4 | 48 | 67*
O=C1COc2ccc(C(=O)CSc3ccccc3C(=O)O)cc2N1 | 0 | 0.038 | . | . | 13 | .
Cc1snc(S(=O)(=O)/C(C#N)=N/Nc2ccc(C(F)(F)F)cc2)c1C#N | -4 | -0.49 | i | 2 | 12 | -5
Cc1cccc(C(=O)NC(=S)Nc2ccc(S(=O)(=O)N3CCCCC3)cc2)c1 | -1 | 1.3 | i | 2 | 26 | 100*
COc1ccc(N2CCN(c3c(S(=O)(=O)c4ccccc4)cnc4ccc(OC)cc34)CC2)cc1 | -1 | 0.34 | i | 7 | 9 | 61*
CCOC(=O)c1ccc(-n2nc(C(F)(F)F)c3c(C)cc(=O)oc32)cc1 | . | -0.9 | i | 3 | . | -3
O=C(Nc1cccc(S(=O)(=O)N2CCCCC2)c1)Nc1ccc(Cl)cc1Cl | 0 | -0.27 | i | 2 | 88* | 60*
CN(C)c1nc(NCc2ccccc2)nc(N/N=C/c2cccc(Br)c2)n1 | 0 | -0.45 | i | 3 | 21 | 52*
O=C(Nc1nc(-c2ccccn2)cs1)c1cc(Cl)ccc1[N+](=O)[O-] | -3 | 0.46 | i | 1 | 19 | 100*
Cc1ccc(NCCCCO)cc1C | 2 | -0.91 | i | 2 | -3 | 5
Cc1nc2c(-c3ccccc3)c(C)nn2c(N)c1-c1ccccc1 | 0 | 0.44 | i | 4 | 12 | 100*
COc1cc(/C=N/N=C/c2c[nH]c(=O)c(C#N)c2Nc2ccccc2)ccc1O | 0 | 0.34 | . | . | -7 | .
CCc1ccc(-c2cc(C(F)(F)F)n3nc(C(=O)Nc4c(C)nn(Cc5ccccc5C)c4C)cc3n2)s1 | 2 | 0.99 | + | 3 | 36 | 16
Cc1ccc(C)c(NCC(O)c2ccccc2)c1 (stereo unspecified) | 0 | -1.2 | i | 2 | 6 | -2
CCOc1cc(CNn2cnnc2SCC(=O)NC(C)(C)C)ccc1OCC(=O)NC(C)(C)C | 2 | -0.66 | i | 2 | 7 | 1
CC(C)n1cc(CN2CCCC(CO)(Cc3cccc(Cl)c3)C2)cn1 (stereo unspecified) | -1 | 0.26 | i | 4 | 9 | 87*
